# Measurements gathered from unrelated publications.
# Lines come from different studies, so protocols differ.
# Target: Membrane-associated tyrosine- and threonine-specific cdc2-inhibitory kinase (PKMYT1, Homo sapiens, UniProt Q99640)
# Sequence (Q99640 1-499, as in one of the studies): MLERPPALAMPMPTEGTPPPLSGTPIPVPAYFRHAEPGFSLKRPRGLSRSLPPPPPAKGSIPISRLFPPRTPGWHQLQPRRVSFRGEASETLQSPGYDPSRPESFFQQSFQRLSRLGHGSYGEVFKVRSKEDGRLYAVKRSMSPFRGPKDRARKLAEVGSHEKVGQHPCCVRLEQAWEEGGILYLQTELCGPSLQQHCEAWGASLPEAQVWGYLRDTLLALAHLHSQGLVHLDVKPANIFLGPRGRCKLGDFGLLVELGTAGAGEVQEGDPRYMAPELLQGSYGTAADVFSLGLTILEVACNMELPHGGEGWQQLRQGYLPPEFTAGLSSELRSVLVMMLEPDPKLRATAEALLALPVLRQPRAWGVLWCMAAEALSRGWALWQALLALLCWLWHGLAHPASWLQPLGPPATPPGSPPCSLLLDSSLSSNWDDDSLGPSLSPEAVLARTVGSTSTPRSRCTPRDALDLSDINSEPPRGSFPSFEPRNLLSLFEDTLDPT
Compound,assay,setting,endpoint,value
O=C(Nc1cnn(-c2csc(C(=O)NC3COC3)c2)c1)Nc1c(F)cccc1Cl,"enzyme activity, inhibitor",5 µM,remaining activity,89.6%
Cc1ccc(C(=O)Nc2ccc(CN3CCN(C)CC3)c(C(F)(F)F)c2)cc1C#Cc1cnc2cccnn12,"enzyme activity, inhibitor",23.5 nM,remaining activity,84%
CC(C)(C)c1nc2c(s1)c1nc(N)ncc1c1ccc(NS(=O)(=O)c3c(F)cccc3F)c(F)c12,"enzyme activity, inhibitor, radiometric",1 µM,remaining activity,84%
C[C@@H]1CCN(c2nccc(-c3cnn4ncccc34)n2)C1,binding,1 µM,remaining binding,99%
CC(C)(C)c1nc(-c2cccc(NS(=O)(=O)c3c(F)cccc3F)c2F)c(-c2ccnc(N)n2)s1,"enzyme activity, inhibitor, radiometric",1 µM,remaining activity,88%
CNCc1ccccc1-c1csc([C@H](C)Nc2nc(C)nc3cc(OC)c(OC)cc23)c1,"cell-free assay, competition with immobilised ligand",1 µM,remaining binding,100%
C=CCn1c(=O)c2cnc(Nc3ccc(N4CCN(C)CC4)cc3)nc2n1-c1cccc(C(C)(C)O)n1,"thermal stability, DSF",100 µM,ΔTm,3 °C
O=C(Nc1cnn(-c2csc(C(=O)NC3COC3)c2)c1)Nc1ccccc1Cl,"enzyme activity, inhibitor",5 µM,remaining activity,87%
C[C@H](NC(=O)c1cnc2n1[C@](C)(Cc1ccc(C#N)cc1)C(=O)N2c1cc(Cl)c(F)c(Cl)c1)C(=O)NC1(c2ccccn2)CC1,"cell-free assay, competition with immobilised ligand",1 µM,remaining binding,79%
c1cnn2ncc(-c3ccnc(N4CCC45COC5)n3)c2c1,binding,1 µM,remaining binding,97%
Nc1ncnc2occ(-c3ccc(NC(=O)Nc4cc(C(F)(F)F)ccc4F)cc3)c12,"cell-free assay, inhibitor",20 µM,remaining signal,75%
